Assay results taken from ChEMBL document CHEMBL1649102, “Stereochemical survey of digitoxin monosaccharides: new anticancer analogues with enhanced apoptotic activity and growth inhibitory effect on human non-small cell lung cancer cell” (ACS Med Chem Lett, 2011).
Calls of active or inactive are those of the source. The rule behind the calls is not given here.

Key:
[1] = Growth inhibition of human NCI60 cells; format: functional
Method in brief: (§1)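 NCI-60 cell lines grown in RPMI 1640 with 5% FBS and 2 mM L-glutamine, plated at 5,000–40,000 cells/well and preincubated 24 h. Time-zero plates were TCA-fixed. Drug was given at five concentrations (10-fold or ½-log dilutions from DMSO stock) for 48 h at 37°C. Cells were TCA-fixed, stained with SRB, and read at 515 nm. GI50 is where [(Ti−Tz)/(C−Tz)]×100 = 50.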

NCI-H460 [2] = assay: Growth inhibition of human NCI-H460 cells after 48 hrs by MTT assay; format: functional; details: NCI-H460, 48 h
Method in brief: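 NCI-H460 cells in RPMI 1640 with 10% FBS were seeded at 10,000 cells/well for 12 h. Drug was diluted 1000× from DMSO into 1% FBS medium (DMSO <0.1%). Time-course runs used 50 nM; dose–response runs used 48 h exposure. Viability was read by MTT (4 h), with formazan dissolved in DMSO for 45 min and read at 562 nm. Triplicate wells, ≥3 runs (N = 9), two-way ANOVA.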

DU-145 = assay: Growth inhibition of human DU145 cells; format: functional; method in brief: as §1
SN12C = assay: Growth inhibition of human SN12C cells; format: functional
Method in brief: (§2)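 NCI-60 panel SRB assay. Cells in RPMI 1640 with 5% FBS and 2 mM L-glutamine, plated at 5,000-40,000 cells/well and grown 24 h before dosing; time-zero plates TCA-fixed. Five concentrations (10-fold or ½ log dilutions, from DMSO stock) applied for 48 h at 37°C. TCA fixation (16% final for suspension cells), SRB stain, absorbance 515 nm; GI50 from net protein increase versus control.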

CAKI-1 = assay: Growth inhibition of human Caki1 cells; format: functional; method in brief: as §1
NCI-H460 [3] = assay: Cytotoxicity against human NCI-H460 cells assessed as cell death at 50 nM after 12 hrs by Hoechst-33342 staining and propidium iodide staining; format: functional, cell-based; details: NCI-H460, 12 h
Method in brief: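 NCI-H460 cells were seeded at 50,000 cells/well for 12 h, then exposed 12 h in serum-free medium (DMSO <0.1%). Cells were stained with Hoechst 33342 (10 µg/ml) and propidium iodide (20 µg/ml) for 30 min at 37°C. Condensed or fragmented nuclei were scored by fluorescence microscopy, and apoptotic index = apoptotic/total nuclei ×100. Duplicate wells, ≥3 runs (N = 6).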

RXF 393 = assay: Growth inhibition of human RXF393 cells; format: functional; method in brief: as §1
OVCAR-3 = assay: Growth inhibition of human OVCAR3 cells; format: functional; method in brief: as §1
MOLT-4 = assay: Growth inhibition of human MOLT4 cells; format: functional; method in brief: as §1
UO-31 = assay: Growth inhibition of human UO31 cells; format: functional; method in brief: as §2
A498 = assay: Growth inhibition of human A498 cells; format: functional; method in brief: as §1
NCI-H460 [4] = assay: Induction of apoptosis human NCI-H460 cells assessed as cellular degradation at 50 nM after 12 hrs by Hoechst-33342 staining; format: functional
Method in brief: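 NCI-H460 seeded 50,000 cells/well for 12 h, then exposed 12 h in serum-free medium (DMSO <0.1%). Stained 30 min at 37°C with 10 µg/ml Hoechst 33342 plus 20 µg/ml propidium iodide. Condensed or fragmented nuclei scored by fluorescence microscopy; apoptotic index = apoptotic/total nuclei ×100. 2 replicate wells, ≥3 runs (N = 6).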

HCT-116 = assay: Growth inhibition of human HCT116 cells; format: functional; method in brief: as §1
TK-10 = assay: Growth inhibition of human TK10 cells; format: functional; method in brief: as §2
786-0 = assay: Growth inhibition of human 786-0 cells; format: functional; method in brief: as §1
NCI-H460 [5] = assay: Growth inhibition of human NCI-H460 cells; format: functional; method in brief: as §1
ACHN = assay: Growth inhibition of human ACHN cells; format: functional; method in brief: as §1
A549 = assay: Growth inhibition of human A549 cells; format: functional; method in brief: as §1
OVCAR-8 = assay: Growth inhibition of human OVCAR8 cells; format: functional; method in brief: as §1

C[C@H]1O[C@H](O[C@H]2CC[C@@]3(C)[C@H](CC[C@@H]4[C@@H]3CC[C@]3(C)[C@@H](C5=CC(=O)OC5)CC[C@]43O)C2)C=C[C@@H]1O
GI50 [1]: 1 nM

C[C@@H]1O[C@H](O[C@H]2CC[C@@]3(C)[C@H](CC[C@@H]4[C@@H]3CC[C@]3(C)[C@@H](C5=CC(=O)OC5)CC[C@]43O)C2)C[C@@H](O)[C@H]1O
GI50 [1]: > 50 nM

C[C@@H]1O[C@H](O[C@H]2CC[C@@]3(C)[C@H](CC[C@@H]4[C@@H]3CC[C@]3(C)[C@@H](C5=CC(=O)OC5)CC[C@]43O)C2)C[C@H](O)[C@H]1O
GI50 [1]: 1 nM

C[C@H]1O[C@H](O[C@H]2CC[C@@]3(C)[C@H](CC[C@@H]4[C@@H]3CC[C@]3(C)[C@@H](C5=CC(=O)OC5)CC[C@]43O)C2)CC[C@@H]1O
GI50 [1]: 113 nM

C[C@H]1O[C@@H](O[C@H]2CC[C@@]3(C)[C@H](CC[C@@H]4[C@@H]3CC[C@]3(C)[C@@H](C5=CC(=O)OC5)CC[C@]43O)C2)C[C@H](O)[C@@H]1O
GI50 (NCI-H460 [2]): 3.8 nM
growth inhibition (GI) (DU-145): Active
growth inhibition (GI) (SN12C): Active
growth inhibition (GI) (CAKI-1): Active
IC50 (NCI-H460 [3]): 74.8 nM
GI50 [1]: 25 nM
growth inhibition (GI) (RXF 393): Active
growth inhibition (GI) (OVCAR-3): Active
growth inhibition (GI) (MOLT-4): Active
growth inhibition (GI) (UO-31): Active
growth inhibition (GI) (A498): Active
Activity (NCI-H460 [4]): 28.8%
growth inhibition (GI) (HCT-116): Active
growth inhibition (GI) (TK-10): Active
growth inhibition (GI) (786-0): Active
growth inhibition (GI) (NCI-H460 [5]): Active
growth inhibition (GI) (ACHN): Active
growth inhibition (GI) (A549): Active
growth inhibition (GI) (OVCAR-8): Active
